Measured values reported in ChEMBL document CHEMBL1933064, “Synthesis and evaluation of potential inhibitors of human and Escherichia coli histidine triad nucleotide binding proteins” (Bioorg Med Chem Lett, 2012).
Activity calls are given as the source filed them. The rule behind the calls is not given here.

Key:
[1] = Non-competitive inhibition of Escherichia coli HinT using tryptamine 5'-adenosine phosphoramidate as substrate compound pre-incubated for 30 secs prior substrate addition measured for 2 mins by Dixon plot analysis
How it was run: (§1)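 Phosphoramidase assay on fluorogenic tryptamine 5'-adenosine phosphoramidate (TpAd), ecHinT or hHint1 enzyme. Enzyme pre-incubated with inhibitor 30 s at 25 °C, then substrate added. Hydrolysis followed as fluorescence rise (excitation 280 nm, emission 360 nm) over 2 min. HEPES buffer pH 7.2, 25 °C; Ki derived from rates versus concentration.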

[2] = target: Adenosine 5'-monophosphoramidase HINT1 (Homo sapiens, UniProt P49773); assay: Non-competitive inhibition of human HinT1 using tryptamine 5'-adenosine phosphoramidate as substrate compound pre-incubated for 30 secs prior substrate addition measured for 2 mins by Dixon plot analysis; how it was run: as §1
Escherichia coli [3] = assay: Growth inhibition of Escherichia coli BW25113 at 100 uM after 40 hrs in presence of glucose as sole carbon source; type: functional, organism-based
Escherichia coli [4] = assay: Inhibition of HinT in Escherichia coli BW25113 assessed as impaired growth at 100 uM after 40 hrs in presence of D,L-alanine as sole carbon source

## Nc1ncnc2c1ncn2[C@@H]1O[C@H](COC(=O)CCCc2c[nH]c3ccccc23)[C@@H](O)[C@H]1O
[1]
  Ki: 393 µM
[2]
  Ki: 457 µM

## Cc1cn([C@H]2C[C@H](N)[C@@H](COC(=O)NCCc3c[nH]c4ccccc34)O2)c(=O)[nH]c1=O
Escherichia coli [3]
  growth inhibition (GI): inactive
[1]
  Ki: 122 µM
[2]
  Ki: 139 µM
Escherichia coli [4]
  inhibition: Active

## Nc1ncnc2c1ncn2[C@@H]1O[C@H](COC(=O)NCCc2c[nH]c3ccccc23)[C@@H](O)[C@H]1O
Escherichia coli [3]
  growth inhibition (GI): inactive
[1]
  Ki: 73 µM
[2]
  Ki: 103 µM
Escherichia coli [4]
  inhibition: Active

## Nc1nc2c(ncn2[C@@H]2O[C@H](COC(=O)NCCc3c[nH]c4ccccc34)[C@@H](O)[C@H]2O)c(=O)[nH]1
Escherichia coli [3]
  growth inhibition (GI): inactive
[1]
  Ki: 42 µM
[2]
  Ki: 34 µM
Escherichia coli [4]
  inhibition: Active

## Nc1ncnc2c1ncn2[C@@H]1O[C@H](COC(=O)CCc2c[nH]c3ccccc23)[C@@H](O)[C@H]1O
[1]
  Ki: 375 µM
[2]
  Ki: 400 µM

## Cc1cn([C@H]2C[C@H](N=[N+]=[N-])[C@@H](COC(=O)NCCc3c[nH]c4ccccc34)O2)c(=O)[nH]c1=O
[1]
  Ki: 565 µM
[2]
  Ki: 715 µM
